Consider three compounds from ChEMBL document CHEMBL4196108, “5-Aroylindoles Act as Selective Histone Deacetylase 6 Inhibitors Ameliorating Alzheimer's Disease Phenotypes” (J Med Chem, 2018).

The target in experiment [1] is T1, Protein deacetylase HDAC6 (Homo sapiens) (UniProt Q9UBN7).
T1 sequence (whole entry): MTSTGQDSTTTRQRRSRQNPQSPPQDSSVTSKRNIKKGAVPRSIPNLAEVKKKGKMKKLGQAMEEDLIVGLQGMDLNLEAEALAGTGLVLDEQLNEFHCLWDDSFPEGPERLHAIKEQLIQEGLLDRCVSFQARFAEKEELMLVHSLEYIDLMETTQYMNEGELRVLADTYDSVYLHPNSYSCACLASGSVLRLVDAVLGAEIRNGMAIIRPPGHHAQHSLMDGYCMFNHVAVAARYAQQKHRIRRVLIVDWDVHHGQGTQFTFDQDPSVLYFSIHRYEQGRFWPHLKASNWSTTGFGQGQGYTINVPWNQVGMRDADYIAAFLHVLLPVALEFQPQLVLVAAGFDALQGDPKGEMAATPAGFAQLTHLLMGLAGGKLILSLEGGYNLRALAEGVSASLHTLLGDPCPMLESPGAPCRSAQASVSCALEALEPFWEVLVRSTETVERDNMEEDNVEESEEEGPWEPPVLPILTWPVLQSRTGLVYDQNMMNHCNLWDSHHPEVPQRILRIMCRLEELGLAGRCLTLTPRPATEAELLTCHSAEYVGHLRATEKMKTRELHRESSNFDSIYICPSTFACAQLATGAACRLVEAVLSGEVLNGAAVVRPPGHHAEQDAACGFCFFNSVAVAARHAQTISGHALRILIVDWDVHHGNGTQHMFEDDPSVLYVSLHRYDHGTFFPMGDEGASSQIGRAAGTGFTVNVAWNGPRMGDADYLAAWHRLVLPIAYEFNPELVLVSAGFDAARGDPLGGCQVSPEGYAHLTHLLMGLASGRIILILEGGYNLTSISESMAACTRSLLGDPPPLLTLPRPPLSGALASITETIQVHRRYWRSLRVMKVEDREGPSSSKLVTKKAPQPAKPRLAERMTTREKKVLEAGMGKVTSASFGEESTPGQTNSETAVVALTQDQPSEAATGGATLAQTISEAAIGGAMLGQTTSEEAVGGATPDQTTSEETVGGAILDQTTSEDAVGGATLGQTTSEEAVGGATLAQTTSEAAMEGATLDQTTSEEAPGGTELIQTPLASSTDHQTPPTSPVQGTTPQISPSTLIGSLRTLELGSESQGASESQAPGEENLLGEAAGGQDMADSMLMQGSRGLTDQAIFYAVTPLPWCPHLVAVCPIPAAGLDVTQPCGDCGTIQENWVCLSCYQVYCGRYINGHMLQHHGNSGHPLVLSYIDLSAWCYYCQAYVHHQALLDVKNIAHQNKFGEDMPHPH
The experiment can be described thus: Inhibition of HDAC6 in human SH-SY5Y cells assessed as increase in acetylation of alpha-tubulin at 0.1 to 1 uM after 24 hrs by Western blot analysis. Type of experiment: cell-based. A digest of the protocol: (§1)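 SH-SY5Y cells in MEM with 10% FBS at 37 °C, 5% CO2, treated 24 h at 0.1–1 µM. Lysates in HEPES/Triton buffer; 20 µg protein run on SDS-PAGE and immunoblotted for acetyl-α-tubulin, α-tubulin, acetyl-histone H3 and histone H3 with ECL detection.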
A general note: In western blotting, separated proteins are transferred to a membrane and probed.

The next experiment concerns SH-SY5Y. The experiment can be described thus: Inhibition of class 1 HDAC in human SH-SY5Y cells assessed as increase in acetylation of histone H3 at 0.1 to 1 uM after 24 hrs by Western blot analysis. Type of experiment: cell-based. Put shortly:
as §1

Another experiment addresses Histone deacetylase 2 (Homo sapiens, UniProt Q92769). Description: Inhibition of human HDAC2 using RHKKAc peptide as substrate.
In experiment [2] the target is T2, Polyamine deacetylase HDAC10 (Homo sapiens, UniProt Q969S8).
T2 sequence (Q969S8 whole entry): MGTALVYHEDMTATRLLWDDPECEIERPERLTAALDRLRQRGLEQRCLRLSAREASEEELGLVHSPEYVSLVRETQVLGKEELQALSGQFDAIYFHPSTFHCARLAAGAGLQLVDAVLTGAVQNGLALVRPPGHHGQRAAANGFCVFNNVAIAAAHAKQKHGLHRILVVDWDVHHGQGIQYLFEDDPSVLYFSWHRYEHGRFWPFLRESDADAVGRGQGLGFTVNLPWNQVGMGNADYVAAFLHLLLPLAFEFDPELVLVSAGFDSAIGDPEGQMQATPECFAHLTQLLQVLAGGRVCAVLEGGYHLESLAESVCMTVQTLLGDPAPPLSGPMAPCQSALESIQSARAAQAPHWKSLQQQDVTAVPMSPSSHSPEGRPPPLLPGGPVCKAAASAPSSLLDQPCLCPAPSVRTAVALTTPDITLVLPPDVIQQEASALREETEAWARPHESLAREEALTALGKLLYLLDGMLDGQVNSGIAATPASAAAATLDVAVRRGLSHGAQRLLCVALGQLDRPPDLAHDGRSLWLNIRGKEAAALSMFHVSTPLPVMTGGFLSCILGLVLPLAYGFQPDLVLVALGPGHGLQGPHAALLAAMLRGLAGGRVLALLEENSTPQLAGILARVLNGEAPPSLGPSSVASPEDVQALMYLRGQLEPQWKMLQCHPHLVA
Description: Inhibition of human HDAC10 using RHKKAc peptide as substrate.

Experiment [3] is filed under the species Homo sapiens. The experiment can be described thus: Selectivity index, ratio of IC50 for human HDAC10 to IC50 for human HDAC6.
For another experiment, the target named is Histone deacetylase 1 (Homo sapiens, UniProt Q13547). The experiment can be described thus: Inhibition of human HDAC1 using RHKKAc peptide as substrate.
The target in experiment [4] is T3, Protein deacetylase HDAC6 (Homo sapiens, UniProt Q9UBN7).
T3 sequence (Q9UBN7 whole entry): T1 sequence (whole entry)
Description: Inhibition of human HDAC6 using RHKKAc peptide as substrate.

Another experiment has as its target Histone deacetylase 3 (Homo sapiens, UniProt O15379).
The next experiment deals with T4, Histone deacetylase 8 (Homo sapiens, UniProt Q9BY41).
T4 sequence (Q9BY41 whole entry): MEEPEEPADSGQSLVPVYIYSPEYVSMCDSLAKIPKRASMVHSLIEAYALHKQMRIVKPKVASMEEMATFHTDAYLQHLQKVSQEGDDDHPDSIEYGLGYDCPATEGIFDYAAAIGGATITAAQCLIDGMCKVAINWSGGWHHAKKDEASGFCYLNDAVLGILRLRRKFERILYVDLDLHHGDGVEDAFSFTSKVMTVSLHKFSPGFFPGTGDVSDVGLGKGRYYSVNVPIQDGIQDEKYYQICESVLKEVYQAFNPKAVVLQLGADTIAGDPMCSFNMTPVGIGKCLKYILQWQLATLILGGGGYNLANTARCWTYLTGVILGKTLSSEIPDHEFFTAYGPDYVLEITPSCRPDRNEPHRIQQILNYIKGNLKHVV
Description: Inhibition of human HDAC8 using RHKAcKAc peptide as substrate.

The species named for experiment [5] is Homo sapiens. The experiment can be described thus: Selectivity index, ratio of IC50 for human HDAC3 to IC50 for human HDAC6.
For experiment [6], the species on record is Homo sapiens. The experiment can be described thus: Selectivity index, ratio of IC50 for human HDAC8 to IC50 for human HDAC6.
For experiment [7], the species on record is Homo sapiens. The experiment can be described thus: Selectivity index, ratio of IC50 for human HDAC2 to IC50 for human HDAC6.
The species entered for experiment [8] is Homo sapiens. Description: Selectivity index, ratio of IC50 for human HDAC1 to IC50 for human HDAC6.

The source made the active and inactive calls. The calls are words filed in the database; no cut-off is given here.

Chain of Histone deacetylase 1 (Q13547 whole entry): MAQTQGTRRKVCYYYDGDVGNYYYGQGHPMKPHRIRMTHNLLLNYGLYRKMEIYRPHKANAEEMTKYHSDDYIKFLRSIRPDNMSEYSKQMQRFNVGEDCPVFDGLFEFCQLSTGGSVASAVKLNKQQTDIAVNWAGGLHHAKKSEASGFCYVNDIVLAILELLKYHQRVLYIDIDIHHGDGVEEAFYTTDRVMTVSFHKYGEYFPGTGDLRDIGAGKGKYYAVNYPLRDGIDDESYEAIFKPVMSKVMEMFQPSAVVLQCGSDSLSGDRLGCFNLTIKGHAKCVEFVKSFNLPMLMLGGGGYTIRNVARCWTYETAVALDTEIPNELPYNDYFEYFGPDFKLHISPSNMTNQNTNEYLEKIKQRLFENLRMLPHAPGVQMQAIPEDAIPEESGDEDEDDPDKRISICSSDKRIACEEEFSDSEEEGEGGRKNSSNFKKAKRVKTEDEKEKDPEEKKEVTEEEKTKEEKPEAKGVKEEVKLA
Chain of Histone deacetylase 3 (O15379 whole entry): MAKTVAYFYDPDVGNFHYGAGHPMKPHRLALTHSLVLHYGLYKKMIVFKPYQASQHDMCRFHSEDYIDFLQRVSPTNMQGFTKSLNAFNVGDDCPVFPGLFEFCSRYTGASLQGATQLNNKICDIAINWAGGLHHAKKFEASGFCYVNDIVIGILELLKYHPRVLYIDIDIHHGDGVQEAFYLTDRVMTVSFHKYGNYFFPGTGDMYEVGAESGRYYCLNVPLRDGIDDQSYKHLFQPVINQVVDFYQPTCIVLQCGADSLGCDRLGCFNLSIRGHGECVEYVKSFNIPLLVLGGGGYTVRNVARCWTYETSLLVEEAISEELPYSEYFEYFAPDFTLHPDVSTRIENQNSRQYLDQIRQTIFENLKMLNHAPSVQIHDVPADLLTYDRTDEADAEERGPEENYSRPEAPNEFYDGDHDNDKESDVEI
Chain of Histone deacetylase 2 (Q92769 whole entry): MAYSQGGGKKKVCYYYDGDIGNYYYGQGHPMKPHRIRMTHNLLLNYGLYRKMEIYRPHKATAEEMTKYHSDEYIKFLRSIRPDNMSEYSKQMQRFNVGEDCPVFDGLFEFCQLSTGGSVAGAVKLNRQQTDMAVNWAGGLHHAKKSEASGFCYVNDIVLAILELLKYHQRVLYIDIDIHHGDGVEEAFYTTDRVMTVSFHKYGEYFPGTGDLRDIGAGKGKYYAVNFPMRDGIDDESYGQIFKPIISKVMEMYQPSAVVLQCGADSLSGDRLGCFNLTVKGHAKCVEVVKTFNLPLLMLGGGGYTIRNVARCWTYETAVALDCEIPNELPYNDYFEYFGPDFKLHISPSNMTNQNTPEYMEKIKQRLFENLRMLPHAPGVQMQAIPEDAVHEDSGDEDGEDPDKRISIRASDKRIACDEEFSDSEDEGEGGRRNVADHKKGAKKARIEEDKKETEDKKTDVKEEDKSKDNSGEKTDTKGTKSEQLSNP

On to `O=C(CCCCCCNC(=O)c1cnc(N(c2ccccc2)c2ccccc2)nc1)NO`, for which the inhibition result (in experiment [1]; in the experiment on SH-SY5Y) was “Active” in each case.

Regarding `COc1ccc(C(=O)c2ccc3c(ccn3Cc3ccc(C(=O)NO)cc3)c2)cc1OC`, the IC50 was found to be 3.03 µM on Histone deacetylase 2; 18.9 µM in experiment [2]; 2.8 µM against Histone deacetylase 1; 0.0155 µM in [4]; 6.05 µM at Histone deacetylase 3; 0.756 µM against Histone deacetylase 8. For the same compound, the Ratio IC50 in the experiment filed under Homo sapiens [3] worked out at 1220; in the experiment listed under Homo sapiens [5] it was 390; in the experiment filed under Homo sapiens [6] it was 48.8; in the experiment filed under Homo sapiens [7], 196; in the experiment listed under Homo sapiens [8], 181.

For `Cc1ccc(C(=O)c2ccc3c(ccn3S(=O)(=O)c3cccc(/C=C/C(=O)NO)c3)c2)cc1`, the IC50 on Histone deacetylase 2 was determined as 7.27 µM; in experiment [2], 9.1 µM; against Histone deacetylase 1, 1.42 µM; in experiment [4], 2.75 µM; against Histone deacetylase 3 it was 0.891 µM; against Histone deacetylase 8, 4.48 µM. Besides, the Ratio IC50 in the experiment filed under Homo sapiens [3] came out at 3.3; in the experiment listed under Homo sapiens [5] it was 0.3; in the experiment listed under Homo sapiens [6] it was 1.6; in the experiment filed under Homo sapiens [7], 2.6; in the experiment filed under Homo sapiens [8] it was 0.5.

What is called IC50 is the concentration needed to halve the response being measured.
